Assay results reported in paper PMC9302689 (British Journal of Clinical Pharmacology, 2022).

Assay: Pharmacokinetics, first-in-human single ascending dose study
Assay type: in vivo
Details: n = 8
Method in brief: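 Healthy men received a single fasted dose of 3–200 mg, with 8 on active drug per cohort. Plasma was sampled pre-dose and at 0.25–36 h. Drug was quantified by validated LC–MS/MS (LLOQ 1.00 ng/mL). Cmax, tmax, t1/2, AUClast and AUC∞ were calculated by noncompartmental analysis using actual elapsed sampling times.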

## CN1CCC23CCCCC2C1Cc1ccc(C(N)=O)cc13 (stereo not drawn) [ALKS 7119, (9α, 13α)‐17‐methylmorphinan‐3‐carboxamide]
50 mg single oral dose
  AUClast, range: 1234.86 to 1780.97 ng·h/mL
  AUC∞, mean (SD): 1547.06 (196.89) hr*ng/ml
  AUC∞, range: 1277.55 to 1828.84 ng·h/mL
  Cmax, mean (SD): 140.00 (32.44) ng/ml
  Cmax, range: 103.00 to 190.00 ng/mL
  Cmax/dose: 2.80
  t1/2, mean (SD): 7.81 (0.69) h
  t1/2, range: 6.99 to 8.68 h
  tmax, median: 1.53 h
  tmax, range: 1.00 to 4.00 h
75 mg single oral dose
  AUC infinite/dose: 33.98
  AUClast, mean (SD): 2406.33 (373.64) hr*ng/ml
  AUClast, range: 1732.82 to 2969.47 ng·h/mL
  AUC∞, mean (SD): 2548.51 (468.23) hr*ng/ml
  AUC∞, range: 1772.06 to 3367.86 ng·h/mL
  Cmax, mean (SD): 225.50 (40.59) ng/ml
  Cmax, range: 190.00 to 302.00 ng/mL
  Cmax/dose: 3.01
  t1/2, mean (SD): 8.42 (1.63) h
  t1/2, range: 6.84 to 12.01 h
  tmax, median: 1.50 h
  tmax, range: 0.50 to 4.00 h
100 mg single oral dose
  AUC infinite/dose: 31.36
  AUClast, mean (SD): 3027.23 (600.53) hr*ng/ml
  AUClast, range: 2340.29 to 4326.23 ng·h/mL
  AUC∞, mean (SD): 3136.45 (634.60) hr*ng/ml
  AUC∞, range: 2418.74 to 4525.46 ng·h/mL
  Cmax, mean (SD): 307.63 (75.28) ng/ml
  Cmax, range: 224.00 to 465.00 ng/mL
  Cmax/dose: 3.08
  t1/2, mean (SD): 7.63 (0.93) h
  t1/2, range: 6.36 to 8.84 h
  tmax, median: 1.50 h
  tmax, range: 1.00 to 4.08 h
125 mg single oral dose
  AUC infinite/dose: 33.50
  AUClast, mean (SD): 4059.17 (809.98) hr*ng/ml
  AUClast, range: 3120.58 to 5579.28 ng·h/mL
  AUC∞, mean (SD): 4187.59 (840.18) hr*ng/ml
  AUC∞, range: 3188.91 to 5732.16 ng·h/mL
  Cmax, range: 315.00 to 745.00 ng/mL
  Cmax/dose: 3.58
  t1/2, mean (SD): 7.26 (0.99) h
  t1/2, range: 6.06 to 8.72 h
  tmax, median: 2.00 h
  tmax, range: 2.00 to 4.00 h
150 mg single oral dose
  AUC infinite/dose: 30.22
  AUClast, mean (SD): 4361.53 (782.96) hr*ng/ml
  AUClast, range: 3622.31 to 6015.06 ng·h/mL
  AUC∞, mean (SD): 4533.66 (862.77) hr*ng/ml
  AUC∞, range: 3790.65 to 6362.63 ng·h/mL
  Cmax, mean (SD): 413.38 (65.38) ng/ml
  Cmax, range: 314.00 to 540.00 ng/mL
  Cmax/dose: 2.76
  t1/2, mean (SD): 7.53 (0.88) h
  t1/2, range: 6.10 to 8.51 h
  tmax, median: 2.00 h
  tmax, range: 1.00 to 4.00 h
175 mg single oral dose
  AUC infinite/dose: 34.02
  AUClast, mean (SD): 5754.94 (1013.23) hr*ng/ml
  AUClast, range: 4681.45 to 7356.86 ng·h/mL
  AUC∞, mean (SD): 5954.09 (1047.00) hr*ng/ml
  AUC∞, range: 4820.27 to 7488.93 ng·h/mL
  Cmax, mean (SD): 660.63 (167.66) ng/ml
  Cmax, range: 451.00 to 893.00 ng/mL
  Cmax/dose: 3.78
  t1/2, mean (SD): 7.48 (0.87) h
  t1/2, range: 5.91 to 8.83 h
  tmax, median: 2.01 h
  tmax, range: 1.02 to 4.00 h
200 mg single oral dose
  AUC infinite/dose: 33.61
  AUClast, mean (SD): 6490.47 (1144.87) hr*ng/ml
  AUClast, range: 5120.43 to 8737.25 ng·h/mL
  AUC∞, mean (SD): 6721.82 (1227.19) hr*ng/ml
  AUC∞, range: 5273.49 to 9126.15 ng·h/mL
  Cmax, mean (SD): 656.00 (104.74) ng/ml
  Cmax, range: 491.00 to 795.00 ng/mL
  Cmax/dose: 3.28
  t1/2, mean (SD): 7.35 (0.58) h
  t1/2, range: 6.72 to 8.33 h
  tmax, median: 3.00 h
  tmax, range: 1.00 to 4.00 h
